Measurements from publication PMC5492419 (ACS Central Science, 2017).

Key:
[1] = tested on: mouse macrophage J774 cells; assay type: cell-based; details: 0.3 mg/mL peptide in human plasma, 2% apoB-depleted plasma, 4 h
Summary of the method: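 Mouse macrophage J774 cells were incubated 4 h with 2% apoB-depleted plasma samples. The plasma was human plasma pre-treated with peptide at 0.3 mg/mL (~270 μM cyclic peptide), with a concentration range for one peptide. Efflux was expressed relative to vehicle-treated plasma, set as 0% efflux. Samples were run in quadruplicate and reported as mean ± SD. Peptide alone as acceptor was also tested against vehicle.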

human plasma HDL = experiment: Human plasma remodeling, Western blot for human apoA-I; assay type: biochemical; details: Western blot, 0.4, 0.2, 0.1 mg/mL
Summary of the method: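 Lipid-poor pre-beta HDL was then detected by Western blotting for human apoA-I. The positive control was a control peptide at 0.1 mg/mL, and the negative control was 10% sucrose.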

human plasma HDLs = experiment: Pre-beta HDL ELISA after incubating human plasma with peptide; assay type: biochemical; details: ELISA screen
Summary of the method: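 Peptides were incubated with human plasma in vitro for 1 h. Pre-beta HDL was then quantified by ELISA and reported as the concentration of pre-beta HDL generated, as mean ± SD.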

Ac-wLwSeQsO-NH2 [compound 82]
cholesterol efflux, in words [1]: failed to remodel plasma HDL or promote cholesterol efflux
plasma HDL remodeling, in words (human plasma HDL): failed to remodel plasma HDL

wMeLwReMeQeR [peptide 27]
HDL remodeling activity (pre-beta HDL formation), in words (human plasma HDLs): greatly diminished compared to 21

c[wL^MewSeQ^MesO] [compound 83]
cholesterol efflux, in words [1]: greatly diminished
plasma HDL remodeling, in words (human plasma HDL): greatly diminished

wWwReQeR [compound 25]
HDL remodeling activity (pre-beta HDL formation), in words (human plasma HDLs): less active than peptide 21

WlWrEqEr [compound 22]
HDL remodeling activity (pre-beta HDL formation), in words (human plasma HDLs): nearly identical

wLwReQeO [compound 18]
HDL remodeling activity (pre-beta HDL formation), in words (human plasma HDLs): essentially inactive

pyLwKsKsK [compound 37]
HDL remodeling activity (pre-beta HDL formation), in words (human plasma HDLs): promoted HDL remodeling

wLWReQeR [compound 28]
HDL remodeling activity (pre-beta HDL formation), in words (human plasma HDLs): reduced

wAOwReQeR [compound 24]
HDL remodeling activity (pre-beta HDL formation), in words (human plasma HDLs): less active than peptide 21

wLwREQeR [compound 29]
HDL remodeling activity (pre-beta HDL formation), in words (human plasma HDLs): reduced

wLwErQrE [compound 30]
HDL remodeling activity (pre-beta HDL formation), in words (human plasma HDLs): dramatically reduced compared to 21
cholesterol efflux, in words [1]: dramatically reduced compared to that of 21

wHLwReQeR [compound 23]
HDL remodeling activity (pre-beta HDL formation), in words (human plasma HDLs): less active than peptide 21

wNAwReQeR [compound 26]
HDL remodeling activity (pre-beta HDL formation), in words (human plasma HDLs): less active than peptide 21
